In ChEMBL document CHEMBL4330069, “Boosting the efficacy of anti-MRSA β-lactam antibiotics via an easily accessible, non-cytotoxic and orally bioavailable FtsZ inhibitor” (Eur J Med Chem, 2019):
Converted amounts (≈) assume the structure as drawn.

What was measured:
Type in all cases: functional
Staphylococcus aureus [1] = test: Synergistic antibacterial activity against multidrug-resistant Staphylococcus aureus isolate 2490 in presence of amoxicillin by broth microdilution assay
Outline: (§1)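 Clinical MRSA isolate panel; compound and β-lactam tested alone and in combination by CLSI broth microdilution, compounds dissolved in DMSO, growth inhibition scored by eye, run in duplicate. FIC index = FIC(compound) + FIC(drug), each the MIC in combination divided by the MIC alone; an index ≤ 0.5 was called synergy.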

Staphylococcus aureus [2] = test: Synergistic antibacterial activity against multidrug-resistant Staphylococcus aureus isolate 2973 in presence of amoxicillin by broth microdilution assay
Outline: (§2)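 CLSI broth microdilution on clinical MRSA isolates. MICs were measured for the β-lactam alone, the test agent alone and the two combined. Compounds were dissolved in DMSO, and growth inhibition was scored by eye. FIC index is the sum, over both agents, of MIC in combination divided by MIC alone. An FIC index ≤0.5 was taken as synergy.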

Staphylococcus aureus [3] = test: Synergistic antibacterial activity against multidrug-resistant Staphylococcus aureus isolate 3267 assessed as fractional Inhibitory concentration index in presence of methicillin by broth microdilution assay
Staphylococcus aureus [4] = test: Synergistic antibacterial activity against multidrug-resistant Staphylococcus aureus isolate 2973 in presence of cefuroxime by broth microdilution assay; outline: as §2
Staphylococcus aureus [5] = test: Synergistic antibacterial activity against multidrug-resistant Staphylococcus aureus isolate 1344 in presence of methicillin by broth microdilution assay; outline: as §1
Staphylococcus aureus [6] = test: Synergistic antibacterial activity against multidrug-resistant Staphylococcus aureus isolate 254 in presence of meropenem by broth microdilution assay; outline: as §2
Staphylococcus aureus [7] = test: Synergistic antibacterial activity against multidrug-resistant Staphylococcus aureus isolate 1402 in presence of methicillin by broth microdilution assay; outline: as §1
Staphylococcus aureus [8] = test: Synergistic antibacterial activity against multidrug-resistant Staphylococcus aureus isolate 3332 assessed as fractional Inhibitory concentration index in presence of meropenem by broth microdilution assay
Staphylococcus aureus [9] = test: Synergistic antibacterial activity against multidrug-resistant Staphylococcus aureus isolate 358 assessed as fractional Inhibitory concentration index in presence of methicillin by broth microdilution assay
Staphylococcus aureus [10] = test: Synergistic antibacterial activity against multidrug-resistant Staphylococcus aureus isolate 3267 assessed as fractional Inhibitory concentration index in presence of meropenem by broth microdilution assay
Staphylococcus aureus [11] = test: Synergistic antibacterial activity against multidrug-resistant Staphylococcus aureus isolate 1449 in presence of cefuroxime by broth microdilution assay; outline: as §1
Staphylococcus aureus [12] = test: Synergistic antibacterial activity against multidrug-resistant Staphylococcus aureus isolate 200 assessed as fractional Inhibitory concentration index in presence of methicillin by broth microdilution assay
Staphylococcus aureus [13] = test: Synergistic antibacterial activity against multidrug-resistant Staphylococcus aureus isolate 1344 assessed as fractional Inhibitory concentration index in presence of cloxacillin by broth microdilution assay
Outline: (§3)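 CLSI broth microdilution run on clinical MRSA isolates with each β-lactam alone, the test agent alone, and the two combined; agents dissolved in DMSO. Growth inhibition was read by eye. FIC index = FIC(compound) + FIC(β-lactam), where each FIC is the MIC in combination divided by the MIC alone. An index ≤0.5 was taken as synergy.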

Staphylococcus aureus [14] = test: Synergistic antibacterial activity against multidrug-resistant Staphylococcus aureus isolate 2895 assessed as fractional Inhibitory concentration index in presence of amoxicillin by broth microdilution assay
Staphylococcus aureus [15] = test: Synergistic antibacterial activity against multidrug-resistant Staphylococcus aureus isolate 3411 in presence of methicillin by broth microdilution assay
Staphylococcus aureus [16] = test: Synergistic antibacterial activity against multidrug-resistant Staphylococcus aureus isolate 2516 in presence of methicillin by broth microdilution assay; outline: as §2
Staphylococcus aureus [17] = test: Synergistic antibacterial activity against multidrug-resistant Staphylococcus aureus isolate 1717 in presence of cloxacillin by broth microdilution assay; outline: as §1
Staphylococcus aureus [18] = test: Synergistic antibacterial activity against multidrug-resistant Staphylococcus aureus isolate 2728 assessed as fractional Inhibitory concentration index in presence of amoxicillin by broth microdilution assay
Staphylococcus aureus [19] = test: Synergistic antibacterial activity against multidrug-resistant Staphylococcus aureus isolate 1344 in presence of amoxicillin by broth microdilution assay; outline: as §1
Staphylococcus aureus [20] = test: Synergistic antibacterial activity against multidrug-resistant Staphylococcus aureus isolate 256 assessed as fractional Inhibitory concentration index in presence of amoxicillin by broth microdilution assay
Staphylococcus aureus [21] = test: Synergistic antibacterial activity against multidrug-resistant Staphylococcus aureus isolate 1449 assessed as fractional Inhibitory concentration index in presence of cefuroxime by broth microdilution assay; outline: as §3
Staphylococcus aureus [22] = test: Antibacterial activity against Staphylococcus aureus ATCC 29213 by broth microdilution assay
Outline: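 Broth microdilution per CLSI guidelines; compounds dissolved in DMSO; single agents tested; growth inhibition read by eye; run in duplicate (table footnote states at least triplicates).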

Staphylococcus aureus [23] = test: Synergistic antibacterial activity against multidrug-resistant Staphylococcus aureus isolate 256 assessed as fractional Inhibitory concentration index in presence of cefuroxime by broth microdilution assay
Staphylococcus aureus [24] = test: Synergistic antibacterial activity against multidrug-resistant Staphylococcus aureus isolate 256 in presence of meropenem by broth microdilution assay; outline: as §2
Staphylococcus aureus [25] = test: Antibacterial activity against multidrug-resistant Staphylococcus aureus isolate 774 by broth microdilution assay
Outline: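 Broth microdilution MIC per CLSI guidelines against clinical MRSA isolates, for β-lactams and test compound alone and in combination. Compounds were dissolved in DMSO. Growth was read by eye, in duplicate. FIC index = FIC(compound) + FIC(drug); synergy defined as FIC index ≤0.5.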

CCCCCCCCCNc1ccc(F)c(C(N)=O)c1F
MIC (Staphylococcus aureus [1]): 8 µg/mL | MIC (Staphylococcus aureus [2]): 8 µg/mL | fractional inhibitory concentration index (FICI) (Staphylococcus aureus [3]): 0.1 | MIC (Staphylococcus aureus [4]): 4 µg/mL | MIC (Staphylococcus aureus [5]): 4 µg/mL | MIC (Staphylococcus aureus [6]): 8 µg/mL | MIC (Staphylococcus aureus [7]): 2 µg/mL | fractional inhibitory concentration index (FICI) (Staphylococcus aureus [8]): 2.3 | fractional inhibitory concentration index (FICI) (Staphylococcus aureus [9]): 0.3 | fractional inhibitory concentration index (FICI) (Staphylococcus aureus [10]): 4 | MIC (Staphylococcus aureus [11]): 2 µg/mL | fractional inhibitory concentration index (FICI) (Staphylococcus aureus [12]): 0.3 | fractional inhibitory concentration index (FICI) (Staphylococcus aureus [13]): 0.1 | fractional inhibitory concentration index (FICI) (Staphylococcus aureus [14]): 1.1 | MIC (Staphylococcus aureus [15]): 2 µg/mL | MIC (Staphylococcus aureus [16]): 4 µg/mL | MIC (Staphylococcus aureus [17]): 1 µg/mL | fractional inhibitory concentration index (FICI) (Staphylococcus aureus [18]): 0.1 | MIC (Staphylococcus aureus [19]): 16 µg/mL | fractional inhibitory concentration index (FICI) (Staphylococcus aureus [20]): 0.1 | fractional inhibitory concentration index (FICI) (Staphylococcus aureus [21]): 1.5 | MIC (Staphylococcus aureus [22]): 3.1 µM (≈ 0.925 µg/mL) | fractional inhibitory concentration index (FICI) (Staphylococcus aureus [23]): 0 | MIC (Staphylococcus aureus [24]): 8 µg/mL | MIC (Staphylococcus aureus [25]): 512 µg/mL (≈ 1720 µM)
